Active and inactive are the calls of the source. The rule behind the calls is not given here.
Key:
[1] = molecular target: T1, Fe(3+)-Zn(2+) purple acid phosphatase (Phaseolus vulgaris) (UniProt P80366); experiment: Inhibition of red kidney bean PAP at pH 6.2
T1 sequence (whole entry): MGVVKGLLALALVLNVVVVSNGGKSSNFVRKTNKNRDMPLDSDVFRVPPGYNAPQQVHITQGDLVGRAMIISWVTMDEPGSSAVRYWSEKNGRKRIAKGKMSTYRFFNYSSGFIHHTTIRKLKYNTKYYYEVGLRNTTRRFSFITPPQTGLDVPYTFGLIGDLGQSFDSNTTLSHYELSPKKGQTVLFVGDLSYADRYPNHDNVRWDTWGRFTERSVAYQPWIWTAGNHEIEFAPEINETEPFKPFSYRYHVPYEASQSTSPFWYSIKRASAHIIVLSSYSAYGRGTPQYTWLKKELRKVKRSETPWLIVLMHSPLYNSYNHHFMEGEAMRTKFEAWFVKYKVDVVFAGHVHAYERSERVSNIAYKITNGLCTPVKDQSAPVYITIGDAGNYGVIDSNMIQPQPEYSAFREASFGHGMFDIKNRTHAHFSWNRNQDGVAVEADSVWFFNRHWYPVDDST
Outline: (§1)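 Each enzyme was run at its own pH optimum: red kidney bean PAP at pH 6.2 and pig PAP at pH 4.9. IC50 values were determined experimentally. Separate inhibition constants were derived for binding to the free enzyme and to the enzyme–substrate complex.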

Homo sapiens = organism: Homo sapiens; experiment: Inhibition of human PAP
Sus scrofa [2] = organism: Sus scrofa; experiment: Activity of pig PAP at pH 4.9
Sus scrofa [3] = organism: Sus scrofa; experiment: Inhibition of pig PAP at pH 4.9; outline: as §1

logIC50 [1] | Kic [1] | Kiuc [1] | Km (Sus scrofa [2]) | Kic (Sus scrofa [3]) | Kiuc (Sus scrofa [3]) | logIC50 (Sus scrofa [3]) | SMILES | Activity (Homo sapiens)
-1 | 0.05 mM | 0.129 mM | 1500 µM | 0.023 mM | 0.044 mM | -1.5 | CCCCCCCCOC(c1cccc2ccccc12)P(=O)(O)O (racemic) | –
0 | 1.47 mM | 1.43 mM | 2650 µM | – | – | -0.37 | CCCCCCOC(c1cccc2ccccc12)P(=O)(O)O (racemic) | –
-2.1 | 0.004 mM | 0.03 mM | 1130 µM | 0.017 mM | 0.02 mM | -1.7 | CCCCCCCCCCOC(c1cccc2ccccc12)P(=O)(O)O (racemic) | –

SMILES | logIC50 [1] | Kic [1] | Kiuc [1] | Km (Sus scrofa [2]) | Kic (Sus scrofa [3]) | Kiuc (Sus scrofa [3]) | logIC50 (Sus scrofa [3]) | Activity (Homo sapiens)
O=P(O)(O)C(O)c1cccc2ccccc12 (configuration not stated) | 0.7 | – | – | – | – | – | – | inactive
O=P(O)(O)Cc1cccc2ccccc12 | > 0.845 | – | – | – | – | – | – | –
